# Active and inactive are the calls of the source. The calls are words filed in the database; no cut-off is given here.
# Key:
# Homo sapiens [1] = species on record: Homo sapiens; experiment: Selectivity ratio of IC50 for His tagged recombinant BRD4 bromodomain 1 (unknown origin) to IC50 for His tagged recombinant CBP (unknown origin)
# [2] = target: Bromodomain-containing protein 4 (Homo sapiens, UniProt O60885); experiment: Inhibition of His tagged recombinant BRD4 bromodomain 1 (unknown origin) by TR-FRET assay
# Procedure, shortened: (§1)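 Recombinant His-tagged bromodomains purified by Ni affinity, tag removed with thrombin, checked by mass spectrometry. Assay is TR-FRET competition against a biotinylated small-molecule ligand. Normalized inhibition vs concentration fit to 4-parameter Hill equation; […] for optimization.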
# CREB-binding protein [3] = target: T1, CREB-binding protein (Homo sapiens, UniProt Q92793); experiment: Inhibition of His tagged recombinant CBP (unknown origin) by TR-FRET assay; procedure, shortened: as §1
# Target sequence in this assay (Q92793 whole entry): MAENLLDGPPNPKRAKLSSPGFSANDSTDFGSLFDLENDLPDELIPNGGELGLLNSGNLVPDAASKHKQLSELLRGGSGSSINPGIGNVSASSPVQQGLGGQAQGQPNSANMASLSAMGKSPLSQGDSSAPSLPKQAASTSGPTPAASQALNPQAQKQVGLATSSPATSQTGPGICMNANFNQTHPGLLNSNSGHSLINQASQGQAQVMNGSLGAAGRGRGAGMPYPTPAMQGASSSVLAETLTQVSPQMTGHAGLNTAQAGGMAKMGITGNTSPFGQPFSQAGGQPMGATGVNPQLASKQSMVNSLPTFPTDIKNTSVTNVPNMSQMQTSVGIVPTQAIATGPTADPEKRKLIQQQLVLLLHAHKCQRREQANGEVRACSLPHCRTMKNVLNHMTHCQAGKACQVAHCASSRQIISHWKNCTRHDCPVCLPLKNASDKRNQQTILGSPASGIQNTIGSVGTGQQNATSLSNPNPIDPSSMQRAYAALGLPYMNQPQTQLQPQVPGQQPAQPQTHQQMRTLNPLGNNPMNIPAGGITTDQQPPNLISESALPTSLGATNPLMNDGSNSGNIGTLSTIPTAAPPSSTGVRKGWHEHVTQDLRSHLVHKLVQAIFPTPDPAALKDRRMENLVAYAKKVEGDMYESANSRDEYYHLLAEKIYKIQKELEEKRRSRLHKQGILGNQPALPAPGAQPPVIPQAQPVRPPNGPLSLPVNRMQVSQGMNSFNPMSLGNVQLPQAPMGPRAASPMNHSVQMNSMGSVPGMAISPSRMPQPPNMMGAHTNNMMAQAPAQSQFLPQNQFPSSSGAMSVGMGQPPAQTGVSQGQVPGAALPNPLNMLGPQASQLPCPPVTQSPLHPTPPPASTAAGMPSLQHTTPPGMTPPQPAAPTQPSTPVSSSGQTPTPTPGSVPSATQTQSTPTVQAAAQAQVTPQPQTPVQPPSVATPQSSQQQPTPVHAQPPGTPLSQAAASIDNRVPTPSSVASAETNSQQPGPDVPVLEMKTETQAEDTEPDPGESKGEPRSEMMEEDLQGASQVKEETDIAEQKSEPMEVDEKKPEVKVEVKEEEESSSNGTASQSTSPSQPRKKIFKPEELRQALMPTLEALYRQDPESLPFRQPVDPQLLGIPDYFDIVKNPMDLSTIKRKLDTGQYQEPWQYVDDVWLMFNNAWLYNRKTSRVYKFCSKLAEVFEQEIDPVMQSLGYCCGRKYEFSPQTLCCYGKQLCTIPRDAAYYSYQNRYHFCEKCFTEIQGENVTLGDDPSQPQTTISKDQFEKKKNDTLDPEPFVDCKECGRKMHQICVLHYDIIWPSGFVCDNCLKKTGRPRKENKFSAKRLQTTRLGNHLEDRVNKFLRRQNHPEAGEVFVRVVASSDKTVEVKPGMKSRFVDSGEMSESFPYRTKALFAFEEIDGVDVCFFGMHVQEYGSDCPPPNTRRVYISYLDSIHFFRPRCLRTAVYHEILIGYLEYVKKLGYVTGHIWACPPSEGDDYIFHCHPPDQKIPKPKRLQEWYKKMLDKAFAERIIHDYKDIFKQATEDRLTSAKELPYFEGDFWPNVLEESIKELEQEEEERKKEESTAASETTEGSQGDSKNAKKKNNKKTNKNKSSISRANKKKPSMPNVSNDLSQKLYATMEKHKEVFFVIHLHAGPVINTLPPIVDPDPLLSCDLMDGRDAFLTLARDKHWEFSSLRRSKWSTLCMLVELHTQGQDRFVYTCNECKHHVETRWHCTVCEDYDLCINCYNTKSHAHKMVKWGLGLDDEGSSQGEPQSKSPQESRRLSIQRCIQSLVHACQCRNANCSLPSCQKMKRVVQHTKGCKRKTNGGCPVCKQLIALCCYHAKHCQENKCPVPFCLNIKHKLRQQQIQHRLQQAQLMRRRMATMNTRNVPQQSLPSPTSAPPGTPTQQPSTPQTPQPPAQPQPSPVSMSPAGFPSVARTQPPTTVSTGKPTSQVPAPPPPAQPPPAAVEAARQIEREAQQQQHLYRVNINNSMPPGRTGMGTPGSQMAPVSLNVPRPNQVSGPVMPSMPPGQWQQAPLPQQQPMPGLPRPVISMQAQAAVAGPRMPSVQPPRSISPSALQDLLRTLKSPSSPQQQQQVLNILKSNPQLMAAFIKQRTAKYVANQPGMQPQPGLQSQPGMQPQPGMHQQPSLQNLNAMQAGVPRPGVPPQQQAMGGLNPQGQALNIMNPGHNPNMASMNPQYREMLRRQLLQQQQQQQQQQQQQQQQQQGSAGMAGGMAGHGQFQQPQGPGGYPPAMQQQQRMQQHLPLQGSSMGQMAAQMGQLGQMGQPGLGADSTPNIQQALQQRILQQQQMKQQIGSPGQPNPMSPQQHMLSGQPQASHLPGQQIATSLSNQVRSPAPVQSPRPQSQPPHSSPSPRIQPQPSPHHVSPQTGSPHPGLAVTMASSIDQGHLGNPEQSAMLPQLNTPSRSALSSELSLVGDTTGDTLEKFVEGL
# [4] = target: CREB-binding protein/Histone acetyltransferase p300 (Homo sapiens, UniProt Q09472+Q92793); experiment: Inhibition of P300/CBP in human MV4-11 cells assessed as reduction in MYC expression after 4 hrs by luminescence based assay; type: cell-based
# Procedure, shortened: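 MV-4-11 cells plated at 10,000 per well in RPMI1640 with 10% FBS and 2 mM L-glutamine. Compounds added in DMSO at a final 0.1% and incubated 4 h at 37 °C before MYC expression read-out; EC50 derived.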
# [5] = Intrinsic clearance in mouse liver microsomes at 1 uM in presence of NADPH by LC-MS/MS analysis; type: ADME, microsome; details: read-out: CLH
# [6] = Intrinsic clearance in human liver microsomes at 1 uM in presence of NADPH by LC-MS/MS analysis; type: ADME, microsome; details: read-out: CLH
# [7] = Intrinsic clearance in rat liver microsomes at 1 uM in presence of NADPH by LC-MS/MS analysis; type: ADME, microsome; details: read-out: CLH
# [8] = target: Chromatin remodeling regulator CECR2 (Homo sapiens, UniProt Q9BXF3); experiment: Inhibition of His tagged recombinant CECR2 (unknown origin) by TR-FRET assay; procedure, shortened: as §1
# [9] = target: T2, Bromodomain-containing protein 9 (Homo sapiens, UniProt Q9H8M2); experiment: Inhibition of His tagged recombinant BRD9 (unknown origin) by TR-FRET assay; procedure, shortened: as §1
# T2 sequence (Q9H8M2 whole entry): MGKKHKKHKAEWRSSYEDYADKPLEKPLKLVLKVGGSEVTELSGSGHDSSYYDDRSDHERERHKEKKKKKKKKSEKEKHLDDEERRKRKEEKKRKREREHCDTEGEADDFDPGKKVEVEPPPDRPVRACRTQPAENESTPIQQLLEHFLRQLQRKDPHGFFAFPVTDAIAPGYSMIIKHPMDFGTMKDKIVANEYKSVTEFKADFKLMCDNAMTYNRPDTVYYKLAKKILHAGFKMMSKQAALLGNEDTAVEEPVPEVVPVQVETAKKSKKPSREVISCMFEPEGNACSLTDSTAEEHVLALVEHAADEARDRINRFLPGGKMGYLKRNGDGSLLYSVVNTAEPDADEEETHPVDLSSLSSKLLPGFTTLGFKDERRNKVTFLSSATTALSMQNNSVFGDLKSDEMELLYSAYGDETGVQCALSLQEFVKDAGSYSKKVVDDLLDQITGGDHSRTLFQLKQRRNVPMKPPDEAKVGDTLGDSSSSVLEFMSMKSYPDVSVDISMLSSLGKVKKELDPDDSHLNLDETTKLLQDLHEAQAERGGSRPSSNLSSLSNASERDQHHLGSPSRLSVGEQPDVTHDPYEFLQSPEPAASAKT
# Homo sapiens [10] = species on record: Homo sapiens; experiment: Selectivity ratio of IC50 for His tagged recombinant CBP (unknown origin) to IC50 for His tagged recombinant BRD4 bromodomain 1 (unknown origin)
# CREB-binding protein [11] = target: T1, CREB-binding protein; experiment: Inhibition of His tagged recombinant CBP (unknown origin) at 50 uM by HTS assay
# Procedure, shortened: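 HTS TR-FRET competition of biotinylated ligand binding to recombinant His-tagged CBP bromodomain (tag thrombin-cleaved after Ni affinity). Highest concentration tested 50 μM. IC50 from 4-parameter Hill fit of normalized inhibition, reported as geometric mean of 2–8 replicates.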
# Target sequence in this assay (Q92793 2-2442 limits assumed): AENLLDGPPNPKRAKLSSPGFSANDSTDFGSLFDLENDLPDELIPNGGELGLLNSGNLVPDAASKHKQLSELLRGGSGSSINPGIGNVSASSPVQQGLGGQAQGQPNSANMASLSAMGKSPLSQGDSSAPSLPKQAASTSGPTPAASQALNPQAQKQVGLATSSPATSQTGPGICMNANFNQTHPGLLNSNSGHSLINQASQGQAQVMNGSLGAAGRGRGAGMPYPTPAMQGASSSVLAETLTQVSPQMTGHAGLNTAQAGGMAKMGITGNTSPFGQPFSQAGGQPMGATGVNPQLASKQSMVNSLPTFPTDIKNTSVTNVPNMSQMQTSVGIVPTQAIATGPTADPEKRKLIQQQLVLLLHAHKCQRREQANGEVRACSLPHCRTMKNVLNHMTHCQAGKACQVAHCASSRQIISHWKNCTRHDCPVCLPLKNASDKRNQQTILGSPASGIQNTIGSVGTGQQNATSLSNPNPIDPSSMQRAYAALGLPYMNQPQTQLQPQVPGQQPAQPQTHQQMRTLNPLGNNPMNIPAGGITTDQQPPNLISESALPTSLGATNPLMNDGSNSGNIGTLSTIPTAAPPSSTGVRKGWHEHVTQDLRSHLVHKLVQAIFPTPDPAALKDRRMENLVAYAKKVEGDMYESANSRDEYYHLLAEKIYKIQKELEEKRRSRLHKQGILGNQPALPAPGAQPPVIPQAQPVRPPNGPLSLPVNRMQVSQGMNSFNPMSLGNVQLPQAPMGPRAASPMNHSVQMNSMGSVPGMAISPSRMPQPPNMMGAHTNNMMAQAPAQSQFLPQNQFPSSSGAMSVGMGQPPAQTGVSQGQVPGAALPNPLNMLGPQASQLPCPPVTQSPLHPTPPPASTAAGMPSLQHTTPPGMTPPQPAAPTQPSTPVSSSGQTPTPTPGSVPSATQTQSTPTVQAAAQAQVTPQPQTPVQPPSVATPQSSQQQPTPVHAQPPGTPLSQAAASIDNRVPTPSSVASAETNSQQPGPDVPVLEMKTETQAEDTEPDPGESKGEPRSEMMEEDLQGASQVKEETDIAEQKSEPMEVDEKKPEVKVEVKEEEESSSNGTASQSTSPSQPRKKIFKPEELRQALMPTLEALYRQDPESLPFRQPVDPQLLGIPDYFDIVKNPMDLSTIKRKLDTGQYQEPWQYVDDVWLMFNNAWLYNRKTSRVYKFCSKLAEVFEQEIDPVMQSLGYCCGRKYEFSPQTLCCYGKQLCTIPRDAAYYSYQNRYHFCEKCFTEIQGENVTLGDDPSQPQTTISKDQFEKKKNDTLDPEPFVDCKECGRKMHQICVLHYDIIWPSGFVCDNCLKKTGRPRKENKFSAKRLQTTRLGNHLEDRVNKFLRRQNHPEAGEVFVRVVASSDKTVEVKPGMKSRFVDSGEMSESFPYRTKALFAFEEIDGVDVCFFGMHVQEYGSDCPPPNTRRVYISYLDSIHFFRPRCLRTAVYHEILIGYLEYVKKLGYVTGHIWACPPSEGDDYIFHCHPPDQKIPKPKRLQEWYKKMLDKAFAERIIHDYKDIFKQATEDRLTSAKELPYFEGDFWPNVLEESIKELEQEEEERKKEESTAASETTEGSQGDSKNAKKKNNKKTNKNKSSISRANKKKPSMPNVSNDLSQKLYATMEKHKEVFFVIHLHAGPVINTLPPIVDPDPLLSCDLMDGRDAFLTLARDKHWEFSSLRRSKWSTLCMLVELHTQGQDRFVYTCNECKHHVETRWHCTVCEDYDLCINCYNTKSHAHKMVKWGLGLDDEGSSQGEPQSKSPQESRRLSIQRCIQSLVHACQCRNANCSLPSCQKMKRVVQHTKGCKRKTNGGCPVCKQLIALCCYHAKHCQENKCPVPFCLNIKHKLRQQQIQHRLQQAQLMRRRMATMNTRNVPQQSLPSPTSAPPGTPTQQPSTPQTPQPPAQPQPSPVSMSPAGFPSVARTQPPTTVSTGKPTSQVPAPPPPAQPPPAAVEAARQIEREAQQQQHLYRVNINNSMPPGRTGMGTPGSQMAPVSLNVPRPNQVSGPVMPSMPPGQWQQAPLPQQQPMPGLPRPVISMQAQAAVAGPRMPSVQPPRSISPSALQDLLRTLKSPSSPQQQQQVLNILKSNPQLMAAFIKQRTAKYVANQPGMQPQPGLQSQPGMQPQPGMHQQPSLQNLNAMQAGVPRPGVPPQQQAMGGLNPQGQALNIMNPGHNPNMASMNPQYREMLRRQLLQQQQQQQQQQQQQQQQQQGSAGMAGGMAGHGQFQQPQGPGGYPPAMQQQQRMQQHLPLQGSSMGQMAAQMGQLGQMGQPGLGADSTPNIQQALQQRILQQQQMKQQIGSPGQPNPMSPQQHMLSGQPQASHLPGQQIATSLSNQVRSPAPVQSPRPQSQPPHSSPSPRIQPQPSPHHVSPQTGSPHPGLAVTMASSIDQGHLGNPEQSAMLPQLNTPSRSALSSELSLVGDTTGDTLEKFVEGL
SMILES,Ratio IC50 (Homo sapiens [1]),IC50 [2],IC50 (CREB-binding protein [3]),also measured
CNC(=O)c1c[nH]c2cnc(N3CCCc4cc(-c5cnn(C)c5)c(C(F)F)cc43)cc12,780,3.9 µM,–,EC50 [4]: 0.36 µM; CLint scaled at 1 µM [5]: 2.34 L/h/kg; CLint scaled at 1 µM [6]: 0.414 L/h/kg; CLint scaled at 1 µM [7]: 1.02 L/h/kg
Cn1cc(-c2cc3c(cc2C(F)F)N(c2cc(N4CCOCC4)c4c(c2)n(C)c(=O)n4C)CCC3)cn1,310,1.1 µM,0.0036 µM,EC50 [4]: 0.012 µM; CLint scaled at 1 µM [5]: 2.88 L/h/kg; CLint scaled at 1 µM [6]: 0.9 L/h/kg; CLint scaled at 1 µM [7]: 1.38 L/h/kg
CNC(=O)Nc1cc(OC)cc(NC(=O)NS(=O)(=O)c2cc(C)c(CCOC)s2)n1,> 74,> 20 µM,0.27 µM,–
C[C@@H]1CC(=O)Nc2cccc(N3CCCc4cc(-c5cnn(C)c5)c(C(F)F)cc43)c2N1,1300,4.5 µM,0.0034 µM,IC50 [8]: > 20 µM; IC50 [9]: > 20 µM
CNC(=O)c1ccc2nccc(N3CCCc4cc(-c5cnn(C)c5)c(C(F)F)cc43)c2c1,> 590,> 20 µM,–,–
CN1C(=O)CCc2ccc(N3CCCc4cc(-c5cnn(C)c5)c(C(F)F)cc43)cc21,> 530,> 20 µM,0.038 µM,–
CC(=O)N1CCc2c(cc(-c3cccc(Cl)c3)c(=O)n2CC2CC2)C1,96,52 µM,0.54 µM,–
C[C@@H]1CC(=O)Nc2cccc(-c3ccc4c(c3)c(-c3cnn(C)c3)nn4C)c2N1,370,–,–,–
Cc1ccc(S(=O)(=O)Nc2ccc3c(c2)CCC(=O)N3C)s1,0.23,5.2 µM,23 µM,Ratio IC50 (Homo sapiens [10]): 4.4
Cn1c(=O)sc2cc(N)ccc21,–,> 100 µM,> 100 µM,inhibition (CREB-binding protein [11]): Active
CNC(=O)Nc1cc(OC)cc(N2CCCc3cc(-c4cnn(C)c4)c(C(F)F)cc32)n1,> 170,> 20 µM,–,–
CNC(=O)N1CCOc2ccc(N3CCCc4cc(-c5cnn(C)c5)c(C(F)F)cc43)cc2C1,570,7.4 µM,0.013 µM,–
CCOC(=O)c1cnc2ccc(C(=O)OC)cc2c1Nc1cccc(C(=O)O)c1,> 87,> 20 µM,0.23 µM,–
CNC(=O)c1cnn2c(C3CCCN3)ccnc12 (stereo not given),> 2.6,> 84 µM,32 µM,–
COC(=O)c1c[nH]c2ccccc12,> 1,> 100 µM,99 µM,inhibition (CREB-binding protein [11]): Active

# Now from value to molecule, other results behind:
Ratio IC50 (Homo sapiens [1]),IC50 [2],IC50 (CREB-binding protein [3]),SMILES,also measured
25,74 µM,3 µM,CCC(=O)N1CCCc2cc(NS(=O)(=O)c3ccc(F)cc3C)ccc21,–
22,13 µM,–,COc1cccc2c1N(CCCNC(=O)c1cccc3c1N[C@H](C)C(=O)N3)CCC2,–
1300,12 µM,0.0095 µM,CNC(=O)c1c[nH]c2ccc(N3CCCc4cc(-c5cnn(C)c5)c(C(F)F)cc43)cc12,EC50 [4]: 2.2 µM; CLint scaled at 1 µM [5]: 2.82 L/h/kg; CLint scaled at 1 µM [6]: 0.78 L/h/kg; CLint scaled at 1 µM [7]: 1.2 L/h/kg
210,4.1 µM,0.02 µM,Cn1cc(-c2cc3c(cc2C(F)F)N(c2ccc4c(c2)n(C)c(=O)n4C)CCC3)cn1,EC50 [4]: 1 µM; CLint scaled at 1 µM [5]: 3.66 L/h/kg; CLint scaled at 1 µM [6]: 0.96 L/h/kg; CLint scaled at 1 µM [7]: 2.28 L/h/kg
> 14,> 20 µM,1.4 µM,CNC(=O)c1cnn2ccc(N3CCCc4cc(-c5cnn(C)c5)c(C(F)F)cc43)nc12,–
34,–,–,CCC(=O)N1CCOc2c(cc(-c3ccc(OC)c(OC)c3)cc2OC[C@H]2CCCN(C)C2)C1,–
> 430,> 20 µM,–,CC(=O)N1CCc2c(cc(N3CCCc4cc(-c5cnn(C)c5)c(C(F)F)cc43)c(=O)n2C)C1,–
> 15,6.9 µM,0.45 µM,CC(=O)N1CCCc2cc(N3CCCc4cc(-c5cnn(C)c5)c(C(F)F)cc43)ccc21,–
–,18 µM,–,Cn1cc(-c2cc3c(cc2C(F)F)N(c2ccc4sc(=O)n(C)c4c2)CCC3)cn1,CLint scaled at 1 µM [5]: 4.26 L/h/kg; CLint scaled at 1 µM [6]: 1.02 L/h/kg; CLint scaled at 1 µM [7]: 2.34 L/h/kg
–,> 20 µM,–,C[C@H]1Nc2c(cccc2N2CCCc3cc(-c4cnn(C)c4)c(C(F)F)cc32)NC1=O,–

# Reference: ChEMBL document CHEMBL4028905, “A Unique Approach to Design Potent and Selective Cyclic Adenosine Monophosphate Response Element Binding Protein, Binding Protein (CBP) Inhibitors” (J Med Chem, 2017)
